# Most compounds without a hit are left out; they make up all but 1.7% or so of the library.
# Hsp70 act: Hsp70 transcriptional activation, primary screen; HeLa Hsp70 promoter luciferase reporter, luminescence; scaled: vehicle 0, proteasome-inhibitor control 100%; activation, % at 10 µM; 200,000 compounds, 0.04% hits; AID 1203;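 active means activation above the mean across all tested compounds plus 3 SD, cutoff set per campaign, cut at about 5.5% in these data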
# Dynein transport: blocks dynein driven cargo transport along microtubules; AID 1381; 3617.4 mouse cells, GR-EGFP nuclear translocation imaging; test concentration mostly 20 µM; stimulated with dexamethasone, 1 µM; stronger effect = lower value; 220,000 compounds, 0.47% hits; z-score, hits read low;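 active means plate z-score of nuclear minus cytoplasmic receptor signal below a set negative limit, without overly bright fluorescence or cell loss, cut at about -3.5 in these data, passing the limit was not always enough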;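 further: z-score of nuclear minus cytoplasmic ring GR-EGFP intensity difference per well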
#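 medium = tetracycline-free induction medium containing charcoal-stripped FBS | also added = 1.0 µM final dexamethasone stimulus | schedule = 48 h induction, 1 h compound, 30 min dex at 37 °C | technique = fixed, Hoechst-stained cells imaged at 10x for EGFP | measure = GR-EGFP nuclear translocation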
# EP2 antag: EP2 receptor (human) inhibition | AID 1422 | inhibition, % at 25 µM | C6 glioma cells expressing human EP2, cAMP TR-FRET; cells stimulated with saturating PGE2 | P43116 | 260,000 compounds, 0.52% hits;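 active means percent inhibition above 40 after rounding to a whole number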;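 further: rat C6 glioma host cells with rolipram phosphodiesterase inhibitor present; the protocol text gives 20 µM as final concentration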
# Target sequence (P43116 whole entry, looked up): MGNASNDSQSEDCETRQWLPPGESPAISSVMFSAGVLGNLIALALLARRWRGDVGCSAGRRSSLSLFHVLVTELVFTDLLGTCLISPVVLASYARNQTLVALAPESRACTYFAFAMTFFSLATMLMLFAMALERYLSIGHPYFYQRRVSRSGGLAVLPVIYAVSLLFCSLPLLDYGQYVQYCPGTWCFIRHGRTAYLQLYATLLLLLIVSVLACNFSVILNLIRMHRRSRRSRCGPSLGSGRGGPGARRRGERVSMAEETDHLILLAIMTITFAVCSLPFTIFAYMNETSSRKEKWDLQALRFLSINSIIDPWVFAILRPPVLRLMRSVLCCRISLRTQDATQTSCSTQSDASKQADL
# EP2 modulator: EP2 receptor (human) modulation. P43116. EP2-expressing cells, cAMP HTRF FRET, PGE2 co-stimulation. induction, % at 25 µM. 260,000 compounds, 0.83% hits. AID 940;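 active means compounds whose cAMP rise, as percent of the full-agonist control response, exceeds 60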;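 further: rat C6 glioma line stably carrying human EP2 under a CMV promoter; the protocol text gives 20 µM as final concentration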
# Hits are given with their value; – = inactive; · = no result shown; ! = a repeat was not active.
SMILES,Hsp70 act,Dynein transport,EP2 antag,EP2 modulator
C=CCn1c(SCC)nc2sc3c(c2c1=O)CC(C)(C)OC3,·,·,–,80.2
CSc1ncnc2c1ncn2CC(=O)[C@@H]1CC[C@@H]2[C@H]3CCC4=CC(=O)CC[C@@]4(C)[C@@H]3CC[C@]21C,·,·,64.1,–
CC(=O)NCC1COc2ccccc2O1 (configuration not stated),·,–,53.9!,–
CC(C)NCC(O)c1ccc(O)c(O)c1 (configuration not stated),·,·,–,76
CCC(c1nnnn1C1CCCC1)N(Cc1ccccc1)Cc1cc2cc(OC)ccc2[nH]c1=O (configuration not stated),·,·,–,74
CCc1nn(CC(=O)NC2CC2)c(=O)c2cc3oc(C)cc3n12,·,·,–,–
O=C(c1cc(-c2ccco2)on1)N1CCCC1c1nc2ccccc2[nH]1 (configuration not stated),·,·,·,–
COc1cc2sc(NC(=O)c3ccccc3F)nc2cc1Cl,·,·,–,–
CC1CCN(c2nc3c(c(=O)[nH]2)CN(Cc2ccc(N(C)C)cc2)CC3)CC1,·,·,–,–
Cc1ccc(-c2nc3cc(N)ccc3o2)c(C)c1,–,–,41,–
Nc1nc(/C=C/c2c[nH]c3ccccc23)nc(-c2ccccc2O)n1,·,·,91.4,–
CC(C(=O)N1CCC(c2ccc3c(c2)OCO3)CC1)c1ccccc1 (configuration not stated),·,·,·,–
COc1ccc(N2CC(O)=C(c3nc(-c4ccccc4)cs3)C2=N)cc1,·,–,–,–
CN1C(=O)SC(Nc2cccc(C(=O)O)c2)C1=O (configuration not stated),·,·,–,–
Cc1ccc(NC(=O)CSc2nnc3n(CC(=O)N4CCCC4)c4ccccc4n23)c(C)c1,·,·,–,–
O=C=Nc1ccc(Cc2ccc(N=C=O)cc2)cc1 (tested in a mixture with another compound),·,·,45,–
COc1cccc(C2CC(C(F)(F)F)n3nc(C(=O)Nc4c(C)n(C)n(-c5ccccc5)c4=O)cc3N2)c1 (configuration not stated),–,–,–,–
O=C1CC(Cc2ccccc2)C(=O)N1CC(=O)N1CCCC1c1nc2ccccc2[nH]1 (configuration not stated),·,·,–,–
Cn1c(N)c(C(=O)CCl)c(=O)n(Cc2ccccc2)c1=O,–,-5.95,–,–
Cc1cccc(OCCN2C(=O)c3ccccc3C2=O)c1,–,–,–,–
CN(CCc1ccccn1)c1ccc2c(c1)C(=O)c1ccccc1-2,·,·,75,–
N#CCc1nc(-c2cccs2)cs1,·,·,–,–
COc1ccccc1C1(NCc2cncn2Cc2ccccc2)CCCC1,·,·,–,–
Cc1ccccc1S(=O)(=O)Nc1nc2ccccc2nc1N1CCOCC1,–,–,40,–
COC(=O)c1c(NC(=O)Cn2nnc3ccccc32)sc2c1CCCC2,·,·,–,–
SMILES,Hsp70 act,Dynein transport,EP2 antag,EP2 modulator
CC1(C)CC2/C(CO)=C/C=C/[C@@](C)(O)CC[C@]21O (some centres not stated),·,·,–,–
CCOc1ccc2nc(SCC(=O)NCc3ccc4c(c3)OCO4)c(C)cc2c1,·,·,–,–
Cc1ccc(CNC(=O)NCc2ccccc2)cc1,–,–,–,–
O=S(=O)(c1ccc(Cl)cc1)c1cnc(-c2cccnc2)nc1-c1ccccc1,–,–,–,–
CCc1cc2cc3c(cc2nc1SCC(=O)Nc1cc(OC)cc(OC)c1)OCO3,·,·,–,69
CCC(C)(C)NC(=O)CN(C(=O)CCC(=O)Nc1nccs1)c1ccc(C(C)C)cc1,·,·,–,–
O=C(O)c1ccc(C(=O)C(=O)c2ccccc2)cc1,·,–,–,–
COC(=O)C1=C(C)N(C)C(C)=C(C(=O)OC)C1c1ccccc1C,–,–,–,–
O=C(O)CC[P+](c1ccccc1)(c1ccccc1)c1ccccc1,·,·,47.4,–
O=C(NC1CCN(C(=O)Nc2ccccc2C(F)(F)F)CC1)C1CCCCC1,·,·,–,–
O=C(c1cccnc1)C1CCN(C(=O)c2ccncc2)CC1,·,·,–,–
CCOC(=O)C(C)n1ncc2c3sc(C)cc3n(Cc3ccc(F)cc3)c2c1=O (configuration not stated),·,·,·,65
CCCCN(CCCC)c1nc(-c2ccncc2)nc2ccccc12,·,–,–,68.3
COc1ccc(CCNc2oc(-c3cccc4ccccc34)nc2P(=O)(OC)OC)cc1OC,–,–,–,–
Cc1ccc(S(=O)(=O)n2c(N)nc3ccccc32)cc1,·,·,–,–
CN1CCC[C@H]1c1cccnc1.O=C(O)c1ccccc1O.O=C([OH2+])c1ccccc1O.O=C([OH2+])c1ccccc1O.[Mn+2],·,·,40,–
CCc1cc2ccc(OC)cc2nc1SCC(=O)Nc1ccc2c(c1)OCO2,·,·,–,76
CCCCC[C@H](O)/C=C/[C@@H]1[C@@H](C/C=C\CCCC(=O)O)[C@H]2CO[C@@H]1C2,–,–,–,98
CC(C)(C)NC(=O)CSc1nc2cc3c(cc2cc1Cc1ccccc1)OCO3,·,·,–,81
CC(=O)c1cccc2c(O)c(C3=Nc4ccccc4C3=O)[nH]c12,–,–,47,–
CN1CCC[C@H]1c1cccnc1.O=C(O)c1ccccc1O.O=C([OH2+])c1ccccc1O.O=C([OH2+])c1ccccc1O.O=C([OH2+])c1ccccc1O.[Cu],·,·,40,–
OC(c1cc(-c2ccc(C(F)(F)F)cc2)nc(C(F)(F)F)c1)C1CCCCN1 (configuration not stated),·,–,54,–
CC[n+]1ccc(/C=C/c2ccc(N(C)C)cc2)c2ccccc21,–,–,96,–
Cc1csc(NC(=O)c2sc3nc(-c4cccs4)ccc3c2N)n1,–,–,63.7,–
COc1cc(/C=C/C(=O)O)cc(OC)c1OC,·,–,–,–
SMILES,Hsp70 act,Dynein transport,EP2 antag,EP2 modulator
c1ccc(CNc2nc(NCc3ccccc3)c3ccccc3n2)cc1,·,–,95.5,–
c1ccc(-c2cc3c(NCc4ccco4)ncnc3s2)cc1,·,·,–,–
NCCNC1CS(=O)(=O)CC1O (configuration not stated),·,·,–,–
COc1ccccc1CN(CCCn1ccnc1)Cc1[nH]c2ccc(F)cc2c1C,·,·,–,–
Nc1nc2c(s1)COc1ccccc1-2,–,–,–,–
O=C(/C=C/c1ccccc1)NC1CC2CCCC(C1)N2Cc1cccs1 (configuration not stated),·,·,49.1,–
O=C1c2ccccc2C(=O)c2c(Nc3ccc4c5c(cccc35)C(=O)c3ccccc3-4)cccc21,·,·,43,–
Cc1cc(N/N=C/c2ccc(O)c(C)c2O)nc(-c2ccccc2O)n1,–,–,90.5,–
COC(=O)C1=CN(Cc2cccs2)C=C(C(=O)OC)C1c1cccc(O)c1,–,–,–,–
CCOc1ccc2[nH]c(=O)c(CN(Cc3ccccc3)C(CC)c3nnnn3C3CCCC3)cc2c1 (configuration not stated),·,·,–,62
C(=N\Nc1nc2ccccc2[nH]1)/c1ccccc1,–,–,–,–
Cn1ccnc1C1(O)COC2(CCN(C(=O)Cc3ccc(F)cc3)CC2)C1 (configuration not stated),·,·,·,–
N#Cc1cc2cc3c(cc2nc1SCC(=O)NCc1ccccc1)OCCO3,·,·,43,–
CCOc1ccccc1NC(=S)Nc1ncccc1C,–,–,41.4,–
COC(=O)[C@@]1(Cc2ccc(OC)cc2)[C@@H]2C(=CC(=O)[C@H]2CC(=O)C(=O)N2CCCC2)CN1C(=O)c1ccccc1,–,-4.74,–,–
Cc1ccc2nc(SCC(=O)Nc3ccccc3)c(C)cc2c1,·,·,–,–
CCC(=O)OCCn1c(=O)c2cc3c(=O)n(CCOC(=O)CC)c(=O)c3cc2c1=O,–,–,95,–
